Laboratory results reported in ChEMBL document CHEMBL4823286, “Synthesis and evaluation of novel 2,4-diaminopyrimidines bearing a sulfoxide moiety as anaplastic lymphoma kinase (ALK) inhibition agents” (Bioorg Med Chem Lett, 2021).

Experiments:
NCI-H2228 = assay: Antiproliferative activity against human NCI-H2228 cells assessed as inhibition of cell proliferation measured by CCK8 assay; type: functional, cell-based
How it was run: (§1)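 Cell proliferation inhibition; IC50 given as mean ± SD of three independent experiments.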

BaF3 = assay: Antiproliferative activity against mouse BaF3 cells overexpressing ALK assessed as inhibition of cell proliferation measured by CCK8 assay; type: functional, cell-based; how it was run: as §1

Compound: Cc1cc(Nc2ncc(Cl)c(Nc3ccccc3S(=O)(=O)C(C)C)n2)c(OC(C)C)cc1C1CCNCC1 [CERITINIB]
- IC50 (NCI-H2228): 22.1 nM
- IC50 (BaF3): 7.11 nM

Compound: CC[S+]([O-])c1cc(F)ccc1Nc1nc(Nc2ccc(N3CCN(C)CC3)cc2OC)ncc1Cl (centres undefined)
- IC50 (NCI-H2228): 104 nM
- IC50 (BaF3): 48.9 nM
